Results published in ChEMBL document CHEMBL1153566, “5-Benzylidene-hydantoins: synthesis and antiproliferative activity on A549 lung cancer cell line” (Eur J Med Chem, 2009).
pIC50: −log10 of the molar value. Activity calls are given as the source filed them. The calls are words filed in the database; no cut-off is given here.

Tests used:
A549 [1] = assay: Antiproliferative activity against human A549 cells at 20 uM after 72 hrs by trypan blue exclusion method; format: functional; conditions: A549, 72 h
A549 [2] = assay: Induction of p53 protein expression in human A549 cells at 20 uM after 48 hrs by Western blot relative to untreated control; format: functional
In short: (§1)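 A549 cells (RPMI 1640, 2 mM glutamine, 10% FBS, 37 °C, 5% CO2) treated with compound; lysate proteins (50 µg) run on 5–15% SDS–PAGE, blotted to nitrocellulose, probed with mouse anti-human p53 (DO1) and anti-GAPDH monoclonals, then HRP secondary. p53 level given as fold increase over control; mean ± SD of three independent experiments, one-tailed Student's t-test.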

A549 [3] = assay: Induction of p53 protein expression in human A549 cells at 20 uM after 72 hrs by Western blot relative to untreated control; format: functional; in short: as §1
[4] = target: Epidermal growth factor receptor (Homo sapiens, UniProt P00533); assay: Inhibition of EGFR autophosphorylation in human A549 cells
A549 [5] = assay: Induction of p53 protein expression in human A549 cells at 10 uM after 72 hrs by Western blot relative to untreated control; format: functional; in short: as §1
A549 [6] = assay: Induction of p53 protein expression in human A549 cells at 10 uM after 48 hrs by Western blot relative to untreated control; format: functional; in short: as §1
A549 [7] = assay: Cell cycle arrest in human A549 cells assessed as accumulation at S phase; format: functional, cell-based
A549 [8] = assay: Induction of DNA damage in human A549 cells; format: functional, cell-based

Sequence of Epidermal growth factor receptor (P00533 whole entry): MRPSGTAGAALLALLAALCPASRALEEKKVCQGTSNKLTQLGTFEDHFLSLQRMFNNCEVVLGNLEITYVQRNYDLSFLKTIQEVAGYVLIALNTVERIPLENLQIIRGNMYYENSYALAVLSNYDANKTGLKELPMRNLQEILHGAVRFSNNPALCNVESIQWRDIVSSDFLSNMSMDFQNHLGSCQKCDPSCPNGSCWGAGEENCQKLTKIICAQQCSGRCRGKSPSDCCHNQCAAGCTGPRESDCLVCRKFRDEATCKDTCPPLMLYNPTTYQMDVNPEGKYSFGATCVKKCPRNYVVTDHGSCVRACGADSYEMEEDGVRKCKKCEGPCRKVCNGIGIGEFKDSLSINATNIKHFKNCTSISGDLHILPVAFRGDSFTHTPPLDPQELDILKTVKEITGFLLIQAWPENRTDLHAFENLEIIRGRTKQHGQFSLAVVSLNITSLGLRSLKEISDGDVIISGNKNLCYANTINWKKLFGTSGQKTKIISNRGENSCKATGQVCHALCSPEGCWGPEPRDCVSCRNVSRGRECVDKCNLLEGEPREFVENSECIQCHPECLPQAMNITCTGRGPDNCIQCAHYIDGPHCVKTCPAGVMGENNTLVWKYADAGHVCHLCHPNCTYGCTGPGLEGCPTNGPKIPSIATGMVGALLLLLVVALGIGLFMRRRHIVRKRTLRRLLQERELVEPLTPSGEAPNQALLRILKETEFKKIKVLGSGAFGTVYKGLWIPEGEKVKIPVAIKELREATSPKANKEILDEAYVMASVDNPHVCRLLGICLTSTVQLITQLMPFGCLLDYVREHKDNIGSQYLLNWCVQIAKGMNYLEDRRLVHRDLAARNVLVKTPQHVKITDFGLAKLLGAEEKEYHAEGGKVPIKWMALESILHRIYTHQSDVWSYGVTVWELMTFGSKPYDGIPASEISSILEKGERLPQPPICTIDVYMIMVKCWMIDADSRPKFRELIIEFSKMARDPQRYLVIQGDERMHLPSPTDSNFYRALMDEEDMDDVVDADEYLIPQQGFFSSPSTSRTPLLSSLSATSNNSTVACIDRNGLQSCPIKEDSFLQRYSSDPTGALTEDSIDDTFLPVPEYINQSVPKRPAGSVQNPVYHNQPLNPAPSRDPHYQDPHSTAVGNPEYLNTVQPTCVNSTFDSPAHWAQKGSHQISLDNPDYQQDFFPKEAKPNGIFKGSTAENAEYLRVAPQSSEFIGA

SMILES	inhibition at 20 µM (A549 [1]) [%]	fold change (FC) (A549 [2])	other results
CCCCN1C(=O)NC(=O)/C1=C/c1ccc(Cl)cc1	26		
O=C1NC(=O)N(Cc2ccccc2)/C1=C/c1ccc(O)cc1	41	1.8	
CC(=O)Nc1ccc(/C=C2\C(=O)NC(=O)N2CCc2ccccc2)cc1	39	1.7	
COc1ccc(/C=C2\C(=O)NC(=O)N2CCc2ccccc2)cc1	35	1	
O=C1NC(=O)N(CCc2ccccc2)/C1=C\c1ccccc1	42	1.3	
CN1C(=O)/C(=C\c2ccccc2)N(CCc2ccccc2)C1=O	31	1	
O=C1NC(=O)N(CCc2ccccc2)/C1=C\c1cccc(O)c1	40	1.1	
O=C1NC(=O)N(CCc2ccccc2)/C1=C/c1ccccc1	9.4	1.2	
O=C1NC(=O)N(CCc2ccccc2)/C1=C/c1ccc(O)cc1	53	2.3	fold change (FC) (A549 [3]): 3.2; pIC50 [4]: 4.72; fold change (FC) (A549 [5]): 1.4; fold change (FC) (A549 [6]): 1; Activity (A549 [7]): Active; Activity (A549 [8]): Active
CN1C(=O)NC(=O)/C1=C\c1ccccc1	5.7	1.1	
O=C1NC(=O)N(CCc2ccccc2)/C1=C/c1cccc(Cl)c1	35		
O=C1NC(=O)N(c2ccccc2)/C1=C/c1ccccc1	18		
O=C1NC(=O)N(CCc2cccc(Cl)c2)/C1=C\c1ccccc1	49	1.5	fold change (FC) (A549 [3]): 2.2; fold change (FC) (A549 [5]): 1.1; fold change (FC) (A549 [6]): 0.7
O=C1NC(=O)N(CCc2ccccc2)/C1=C/c1cccc(O)c1	28	0.9	
O=C1NC(=O)N(Cc2ccccc2)/C1=C\c1ccc(O)cc1	32	2	
O=C1NC(=O)N(CCc2ccccc2)[C@@H]1Cc1ccccc1	7.2	1	
O=C1NC(=O)N(CCc2cccc(Cl)c2)/C1=C/c1ccccc1	10		
CCCCN1C(=O)NC(=O)/C1=C\c1ccccc1	6.8		
CCCCCCN1C(=O)NC(=O)/C1=C\c1ccccc1	14		
CCCCN1C(=O)NC(=O)/C1=C/c1ccccc1	18		
CCCCN1C(=O)NC(=O)/C1=C\c1ccc(Cl)cc1	29		
CCCCCCN1C(=O)NC(=O)/C1=C/c1ccccc1	0		
CN1C(=O)/C(=C/c2ccccc2)N(CCc2ccccc2)C1=O	45	1	
O=C1NC(=O)N(Cc2ccccc2)/C1=C/c1ccccc1	2.9		
CC(=O)Nc1ccc(/C=C2/C(=O)NC(=O)N2CCc2ccccc2)cc1	32		
O=C1NC(=O)N(CCc2ccccc2)/C1=C\c1cccc(Cl)c1	43	1.2	fold change (FC) (A549 [3]): 1.9; fold change (FC) (A549 [5]): 1.4; fold change (FC) (A549 [6]): 0.9
O=C1NC(=O)N(Cc2ccccc2)/C1=C\c1ccccc1	42	1.7	fold change (FC) (A549 [3]): 2.6; fold change (FC) (A549 [5]): 1.8; fold change (FC) (A549 [6]): 1.1
O=C1NC(=O)N(CCc2ccccc2)/C1=C\c1ccc(O)cc1	44	1.5	fold change (FC) (A549 [3]): 2.7; fold change (FC) (A549 [5]): 1.7; fold change (FC) (A549 [6]): 0.9
CN1C(=O)NC(=O)/C1=C/c1ccccc1	16	1	
O=C1NC(=O)N(c2ccccc2)/C1=C\c1ccccc1	26		
